Source: ChEMBL document CHEMBL1122366, “Potential antiatherosclerotic agents. 3. Substituted benzoic and non benzoic acid analogues of cetaben” (1983)

Columns and labels:
[1] = target: T1, Sterol O-acyltransferase 1 (Rattus norvegicus) (UniProt O70536); assay: In vitro inhibition of acyl coenzyme A:cholesterol acyltransferase; set-up: concentration or dose not given beside the values; conditions: concentration not given here
T1 sequence (whole entry): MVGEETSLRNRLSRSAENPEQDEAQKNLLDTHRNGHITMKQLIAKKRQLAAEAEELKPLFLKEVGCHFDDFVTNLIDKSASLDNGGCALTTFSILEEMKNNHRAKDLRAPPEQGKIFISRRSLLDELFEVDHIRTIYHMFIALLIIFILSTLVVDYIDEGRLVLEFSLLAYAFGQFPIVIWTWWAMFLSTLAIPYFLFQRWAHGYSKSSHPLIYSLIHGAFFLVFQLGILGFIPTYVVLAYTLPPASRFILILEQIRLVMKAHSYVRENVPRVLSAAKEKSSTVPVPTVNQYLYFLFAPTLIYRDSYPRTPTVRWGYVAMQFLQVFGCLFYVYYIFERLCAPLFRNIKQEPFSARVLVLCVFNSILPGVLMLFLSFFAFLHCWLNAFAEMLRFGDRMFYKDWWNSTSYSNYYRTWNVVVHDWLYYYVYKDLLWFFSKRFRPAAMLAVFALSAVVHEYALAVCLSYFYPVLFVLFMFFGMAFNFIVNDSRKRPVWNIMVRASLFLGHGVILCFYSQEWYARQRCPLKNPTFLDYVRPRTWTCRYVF
Method in brief: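 Enzyme fatty acyl-CoA:cholesterol acyltransferase (ACAT), assayed in vitro at a single drug concentration of 5.2 μg/mL. The value is the mean percent inhibition of enzyme activity.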

Rattus norvegicus [2] = assay: In vivo triglyceride lowering activity when dosed at 0.03 % of the diet; format: functional
Method in brief: (§1)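 Normal rats were dosed in the diet. Serum sterol and triglyceride levels were measured and expressed as the mean percent of control values. Significance versus control was reported at p < 0.05, 0.01 and 0.001.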

Rattus norvegicus [3] = assay: In vivo sterol lowering activity when dosed as 0.01 % of the diet; format: functional; method in brief: as §1
Rattus norvegicus [4] = assay: In vivo sterol lowering activity when dosed as 0.03 % of the diet; format: functional; method in brief: as §1
Rattus norvegicus [5] = assay: In vivo sterol lowering activity at dose of 0.10 % of the diet; format: functional; method in brief: as §1
Rattus norvegicus [6] = assay: In vivo triglyceride lowering activity when dosed as 0.01 % of the diet; format: functional; method in brief: as §1
Rattus norvegicus [7] = assay: In vivo triglyceride lowering activity dosed at 0.10 % of the diet.; format: functional; method in brief: as §1

Structure (SMILES) | inhibition [1] | serum triglyceride level, percent of control (Rattus norvegicus [2]) | serum sterol level, % of control (Rattus norvegicus [3]) | serum sterol level, percent of control (Rattus norvegicus [4]) | serum sterol level, percent of control (Rattus norvegicus [5]) | serum triglyceride level, percent of control (Rattus norvegicus [6]) | serum triglyceride, percent of control (Rattus norvegicus [7]) | Diet (Rattus norvegicus [2])
CCCCCCCCCCCCCCCCNc1ccc(SCC(=O)O)cc1 | < 22% | 110% | 92% | 97% | 93% | 72% | 100% | –
CCCCCCCCCCCCCCCCNc1ncc(C(=O)O)cn1 | < 21% | 94% | 108% | 108% | 114% | 89% | 93% | –
CCCCCCCCCCCCCCCCNc1ccc(C(=O)C(C)C(=O)OCC)cc1 (centres undefined) | 21% | 88% | 100% | 87% | <73% | 87% | <66% | –
CCCCCCCCCCCCCCCCNc1ccc(C(=O)NCC(O)CO)cc1 (centres undefined) | < 61% | <73% | 99% | 88% | <72% | 114% | <48% | –
CCCCCCCCCCCCCCCCNc1ccc(C(=O)OCC(C)(C)CO)cc1 | 13% | 92% | 97% | 93% | 101% | 103% | 101% | –
CCCCCCCCCCCCCCCCNc1ccc(C(=O)CS(C)(=O)=O)cc1 | 0% | 112% | 98% | 97% | 100% | 88% | 110% | –
CCCCCCCCCCCCCCCCNc1ccc(C(=O)NC(C)=O)cc1 | < 35% | 73% | 93% | <87% | 91% | 86% | 74% | –
CCCCCCCCCCCCCCCCNc1ccc(C(=O)CC(=O)O)cc1 | < 28% | 90% | 105% | 100% | 104% | 80% | 100% | –
CCCCCCCCCCCCCCCCNc1ccc(C(=O)NN)cc1 | < 24% | 84% | 110% | 105% | 116% | 108% | 84% | –
CCCCCCCCCCCCCCCCNc1ccc(CCC(=O)O)cc1 | 50% | <50% | 88% | <80% | 92% | <59% | <37% | –
CCCCCCCCCCCCCCCCNc1ccc(C(=O)OC2CCCCO2)cc1 (centres undefined) | 0% | – | 91% | <76% | <74% | 108% | <54% | 98%
CCCCCCCCCCCCCCCCNc1ccc(C(=O)OCC(C)O)cc1 (centres undefined) | < 19% | <61% | 96% | <82% | <89% | <67% | <59% | –
CCCCCCCCCCCCCCCCNc1ccc(C(=O)NS(C)(=O)=O)cc1 | 11% | <73% | 94% | <84% | <87% | 77% | <54% | –
Br.CCCCCCCCCCCCCCCCNc1ccc(OC(C)=O)cc1 | 12% | 146% | 92% | 95% | 91% | 108% | 117% | –
CCCCCCCCCCCCCCCCNc1ccc(C(=O)O)c(F)c1 | 57% | 79% | 93% | <77% | <75% | 77% | <40% | –
CCCCCCCCCCCCCCCCNc1ccc(C(=O)CO)cc1 | 20% | 75% | 103% | 97% | <85% | 89% | <71% | –
CCCCCCCCCCCCCCCCNc1ccc(CCC(=O)OCC)cc1 | 7% | 88% | 89% | 89% | 84% | 96% | <45% | –
